biological target: T1, Methylated-DNA--protein-cysteine methyltransferase (Homo sapiens, UniProt P16455); experiment: Inactivation of human O-6-methylguanine-DNA methyltransferase assessed as [3H]methylated protein formation by liquid scintillation counting in presence of [3H]methylated calf thymus DNA
T1 sequence (P16455 whole entry): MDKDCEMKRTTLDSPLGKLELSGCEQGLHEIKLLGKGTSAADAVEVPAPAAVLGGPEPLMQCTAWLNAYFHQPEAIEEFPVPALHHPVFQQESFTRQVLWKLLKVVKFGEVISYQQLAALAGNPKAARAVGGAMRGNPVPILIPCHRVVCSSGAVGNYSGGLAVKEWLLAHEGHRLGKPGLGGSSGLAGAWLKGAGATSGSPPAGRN

SMILES | IC50
Nc1ccc(Oc2ccc(Nc3nc(N)nc(OCc4ccccc4)c3[N+](=O)[O-])cc2)cc1 | > 600 µM
Nc1ccc(C(=O)c2ccc(Nc3nc(N)nc(OCc4ccccc4)c3[N+](=O)[O-])cc2)cc1 | > 600 µM
Nc1nc(OCc2cc(Br)cs2)c2[nH]cnc2n1 [LOMEGUATRIB] | 0.003 µM

tested on: not listed separately; experiment: Solubility of the compound in phosphate buffer; format: physicochemical
How it was run: (§1)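 Solubility was assessed while setting up thermal denaturation experiments with salmon sperm DNA (68% A–T base-pair content). Each buffer (phosphate, MES, Tris) was tried alone and also mixed with DMSO or ethanol.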

SMILES | solubility
Nc1ccc(Cc2ccc(Nc3nc(N)nc(OCc4cc(Br)cs4)c3[N+](=O)[O-])cc2)cc1 | Insoluble
Nc1ccc(Nc2ccc(Nc3nc(N)nc(OCc4cc(Br)cs4)c3[N+](=O)[O-])cc2)cc1 | Insoluble
Nc1ccc(Oc2ccc(Nc3nc(N)nc(OCc4cc(Br)cs4)c3[N+](=O)[O-])cc2)cc1 | Insoluble
Nc1ccc(C(=O)c2ccc(Nc3nc(N)nc(OCc4cc(Br)cs4)c3[N+](=O)[O-])cc2)cc1 | Insoluble
Nc1ccc(Cc2ccc(Nc3nc(N)nc(OCc4ccccc4)c3[N+](=O)[O-])cc2)cc1 | Insoluble
Nc1ccc(Nc2ccc(Nc3nc(N)nc(OCc4ccccc4)c3[N+](=O)[O-])cc2)cc1 | Insoluble
Nc1ccc(Oc2ccc(Nc3nc(N)nc(OCc4ccccc4)c3[N+](=O)[O-])cc2)cc1 | Insoluble
Nc1ccc(C(=O)c2ccc(Nc3nc(N)nc(OCc4ccccc4)c3[N+](=O)[O-])cc2)cc1 | Insoluble

tested on: not listed separately; experiment: Solubility of the compound in Tris buffer; format: physicochemical; how it was run: as §1

SMILES | solubility
Nc1ccc(Cc2ccc(Nc3nc(N)nc(OCc4cc(Br)cs4)c3[N+](=O)[O-])cc2)cc1 | Insoluble
Nc1ccc(Nc2ccc(Nc3nc(N)nc(OCc4cc(Br)cs4)c3[N+](=O)[O-])cc2)cc1 | Insoluble
Nc1ccc(Oc2ccc(Nc3nc(N)nc(OCc4cc(Br)cs4)c3[N+](=O)[O-])cc2)cc1 | Insoluble
Nc1ccc(C(=O)c2ccc(Nc3nc(N)nc(OCc4cc(Br)cs4)c3[N+](=O)[O-])cc2)cc1 | Insoluble
Nc1ccc(Cc2ccc(Nc3nc(N)nc(OCc4ccccc4)c3[N+](=O)[O-])cc2)cc1 | Insoluble
Nc1ccc(Nc2ccc(Nc3nc(N)nc(OCc4ccccc4)c3[N+](=O)[O-])cc2)cc1 | Insoluble
Nc1ccc(Oc2ccc(Nc3nc(N)nc(OCc4ccccc4)c3[N+](=O)[O-])cc2)cc1 | Insoluble
Nc1ccc(C(=O)c2ccc(Nc3nc(N)nc(OCc4ccccc4)c3[N+](=O)[O-])cc2)cc1 | Insoluble

tested on: not listed separately; experiment: Solubility of the compound in MES buffer; format: physicochemical; how it was run: as §1

SMILES | solubility
Nc1ccc(Cc2ccc(Nc3nc(N)nc(OCc4cc(Br)cs4)c3[N+](=O)[O-])cc2)cc1 | Insoluble
Nc1ccc(Nc2ccc(Nc3nc(N)nc(OCc4cc(Br)cs4)c3[N+](=O)[O-])cc2)cc1 | Insoluble
Nc1ccc(Oc2ccc(Nc3nc(N)nc(OCc4cc(Br)cs4)c3[N+](=O)[O-])cc2)cc1 | Insoluble
Nc1ccc(C(=O)c2ccc(Nc3nc(N)nc(OCc4cc(Br)cs4)c3[N+](=O)[O-])cc2)cc1 | Insoluble
Nc1ccc(Cc2ccc(Nc3nc(N)nc(OCc4ccccc4)c3[N+](=O)[O-])cc2)cc1 | Insoluble
Nc1ccc(Nc2ccc(Nc3nc(N)nc(OCc4ccccc4)c3[N+](=O)[O-])cc2)cc1 | Insoluble
Nc1ccc(Oc2ccc(Nc3nc(N)nc(OCc4ccccc4)c3[N+](=O)[O-])cc2)cc1 | Insoluble
Nc1ccc(C(=O)c2ccc(Nc3nc(N)nc(OCc4ccccc4)c3[N+](=O)[O-])cc2)cc1 | Insoluble

From ChEMBL document CHEMBL1681736, “Towards more specific O6-methylguanine-DNA methyltransferase (MGMT) inactivators” (Bioorg Med Chem, 2011)
